From ChEMBL document CHEMBL1124738, “Novel 21-aminosteroids that inhibit iron-dependent lipid peroxidation and protect against central nervous system trauma” (J Med Chem, 1990)

Tests used:
Type in all cases: functional
Rattus norvegicus [1] = species: Rattus norvegicus; assay: Ability to inhibit iron-dependent lipid peroxidation in rat brain homogenate using MDA (malondialdehyde) formation assay at 300 uM
Mus musculus [2] = assay: Percent increase in KCN lethality (cytotoxic hypoxia) model against male CF-1 mice at a dose 30 mg/kg administered intravenously; conditions: route intravenous
Mus musculus [3] = species: Mus musculus; assay: Lowest effective dose in a mouse head injury model was reported
In short: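 Unanesthetized male CF-1 mice, 16–22 g; concussive head injury by weight drop (900 g cm for 16–20 g mice, 950 g cm for 20–22 g). Vehicle or compound given blindly as iv bolus 3–5 min post-injury; vehicle 0.05 N HCl or 0.5% Tween 80. Four groups of 20 per trial (vehicle plus three doses). Grip test on suspended taut string at 1 h; group score as mean time on string.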

Rattus norvegicus [4] = species: Rattus norvegicus; assay: Ability to inhibit iron-dependent lipid peroxidation in rat brain homogenate using MDA (malondialdehyde) formation assay
In short: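 Incubations at 37 °C contain 20% ethanol and compound up to 300 μM, and are started with 200 μM Fe2+. They are stopped after 20 min with ice-cold 12.5% TCA in 0.8 N HCl. Readout is TBAR formation, reported as IC50 or % inhibition at 300 μM.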

Mus musculus [5] = assay: Percent increase in KCN lethality (cytotoxic hypoxia) model against male CF-1 mice at a dose 100 mg/kg administered intravenously; conditions: route intravenous
Mus musculus [6] = assay: Evaluated in a potassium cyanide lethality (cytotoxic hypoxia) model against male CF-1 mice at 100 mg/kg administered intravenously; conditions: route intravenous
Mus musculus [7] = assay: Evaluated in a potassium cyanide lethality (cytotoxic hypoxia) model against male CF-1 mice at a dose 30 mg/kg administered intravenously; conditions: route intravenous

C[C@H]1CC2C([C@@H](O)C[C@@]3(C)C2CC[C@]3(O)C(=O)CN2CCN(c3ccccn3)CC2)[C@@]2(C)C=CC(=O)C=C12 (some centres undefined)
inhibition (Rattus norvegicus [1]): 0%

C[C@]12CCC(O)CC1CC[C@@H]1[C@@H]2C(=O)C[C@@]2(C)[C@H]1CC[C@]2(O)C(=O)CN1CCN(c2ccccn2)CC1 (some centres undefined)
inhibition (Rattus norvegicus [1]): 3%

CCN(CC)c1ccc(N2CCN(CC(=O)[C@H]3[C@H](C)CC4C5CCC6=CC(=O)C=C[C@]6(C)C5=CC[C@@]43C)CC2)nc1N(CC)CC.O=C(O)/C=C/C(=O)O (some centres undefined)
Increase in LD50 (Mus musculus [2]): 15% | Lowest effective dose (Mus musculus [3]): 0.003 mg/kg | IC50 (Rattus norvegicus [4]): 3 µM | Increase in LD50 (Mus musculus [5]): 46%

C[C@]12CCC(=O)C=C1CCC1C2C(=O)C[C@@]2(C)C1CC[C@]2(O)C(=O)CN1CCN(c2ccccn2)CC1 (some centres undefined)
inhibition (Rattus norvegicus [1]): 3%

C[C@H]1C[C@@H]2[C@H]([C@@H](O)C[C@@]3(C)[C@H]2CC[C@]3(O)C(=O)COC(=O)CCC(=O)[O-])[C@@]2(C)C=CC(=O)C=C12.[Na+] [METHYLPREDNISOLONE SODIUM SUCCINATE]
Increase in LD50 (Mus musculus [2]): 0% | Lowest effective dose (Mus musculus [3]): 15 mg/kg | inhibition (Rattus norvegicus [1]): 0% | Increase in LD50 (Mus musculus [5]): 20%

C[C@]12CCC(=O)C=C1CCC1C2=CC[C@@]2(C)C1CC[C@]2(O)C(=O)CN1CCN(c2cccc(N3CCCC3)n2)CC1 (some centres undefined)
IC50 (Rattus norvegicus [4]): 57 µM

C[C@]12CCC(=O)C=C1CCC1C2=CC[C@@]2(C)C1CC[C@]2(O)C(=O)CN1CCN(Cc2ncccc2O)CC1 (some centres undefined)
inhibition (Rattus norvegicus [1]): 5%

COc1ccccc1N1CCN(CC(=O)[C@@]2(O)CCC3C4CCC5=CC(=O)CC[C@]5(C)C4=CC[C@@]32C)CC1 (some centres undefined)
inhibition (Rattus norvegicus [1]): 37%

C[C@]12CCC(=O)C=C1CCC1C2=CC[C@@]2(C)C1CC[C@]2(O)C(=O)CN1CCNCC1 (some centres undefined)
inhibition (Rattus norvegicus [1]): 15%

C[C@]12CC[C@H]3[C@@H](CCC4=CC(=O)CC[C@@]43C)[C@@H]1CC[C@@H]2C(=O)CN1CCN(c2ccccn2)CC1
inhibition (Rattus norvegicus [1]): 9%

CCNc1cccnc1N1CCN(CC(=O)[C@H]2[C@H](C)CC3C4CCC5=CC(=O)C=C[C@]5(C)C4=CC[C@@]32C)CC1.O=C(O)/C=C/C(=O)O (some centres undefined)
Lowest effective dose (Mus musculus [3]): 0.03 mg/kg | IC50 (Rattus norvegicus [4]): 15 µM

C[C@]12C=CC(=O)C=C1CCC1C2[C@H](O)C[C@@]2(C)C1CC[C@]2(O)C(=O)CN1CCN(c2ccccn2)CC1 (some centres undefined)
inhibition (Rattus norvegicus [1]): 0%

CC(=O)N(O)CCCCCNC(=O)CCC(=O)N(O)CCCCCNC(=O)CCC(=O)N(O)CCCCCN [DEFEROXAMINE]
IC50 (Rattus norvegicus [4]): 112 µM

C[C@]12CC(=O)[C@H]3[C@@H](CCC4=CC(=O)CC[C@@]43C)[C@@H]1CC[C@@H]2C(=O)CN1CCN(c2ccccn2)CC1
inhibition (Rattus norvegicus [1]): 14%

C[C@]12CCC(=O)C=C1CC[C@@H]1[C@@H]2CC[C@@]2(C)[C@H]1CC[C@]2(O)C(=O)CN1CCN(c2ccccn2)CC1
inhibition (Rattus norvegicus [1]): 26%

C[C@@H]1C[C@H]2[C@@H]3CCC4CC(=O)CC[C@]4(C)C3=CC[C@]2(C)[C@@]1(O)C(=O)CN1CCN(c2ccccn2)CC1 (some centres undefined)
inhibition (Rattus norvegicus [1]): 31%

Cc1c(C)c2c(c(C)c1O)CC[C@@](C)(CCC[C@H](C)CCC[C@H](C)CCCC(C)C)O2 [ALPHA-TOCOPHEROL]
IC50 (Rattus norvegicus [4]): 30 µM

C[C@]12CCC(=O)C=C1CCC1C2=CC[C@@]2(C)C1CC[C@]2(O)C(=O)CN1CCN(c2cc(N3CCCC3)nc(N3CCCC3)n2)CC1.O=C(O)/C=C/C(=O)O (some centres undefined)
Increase in LD50 (Mus musculus [6]): 33% | Increase in LD50 (Mus musculus [7]): 0% | Lowest effective dose (Mus musculus [3]): 1 mg/kg | inhibition (Rattus norvegicus [1]): 25%

C[C@@H]1CC2C3CCC4=CC(=O)C=C[C@]4(C)C3=CC[C@]2(C)[C@H]1C(=O)CN1CCN(c2ccccn2)CC1 (some centres undefined)
Lowest effective dose (Mus musculus [3]): 10 mg/kg | inhibition (Rattus norvegicus [1]): 4%

C[C@@H]1C[C@H]2[C@@H]3CCC4=CC(=O)C=C[C@]4(C)C3=CC[C@]2(C)[C@H]1C(=O)CN1CCN(c2cc(N3CCCC3)nc(N3CCCC3)n2)CC1 [TIRILAZAD]
Increase in LD50 (Mus musculus [2]): 14% | Lowest effective dose (Mus musculus [3]): 0.003 mg/kg | IC50 (Rattus norvegicus [4]): 18 µM | Increase in LD50 (Mus musculus [5]): 20%

C[C@]12CCC(=O)C=C1CCC1C2[C@H](O)C[C@@]2(C)C1CC[C@]2(O)C(=O)CN1CCN(c2ccccn2)CC1 (some centres undefined)
inhibition (Rattus norvegicus [1]): 20%

C[C@]12CCC(=O)C=C1CCC1C2=CC[C@@]2(C)C1CC[C@]2(O)C(=O)CN1CCN(c2ccccn2)CC1 (some centres undefined)
Lowest effective dose (Mus musculus [3]): 10 mg/kg | inhibition (Rattus norvegicus [1]): 23%

COc1cccc(N2CCN(CC(=O)[C@@]3(O)CCC4C5CCC6=CC(=O)CC[C@]6(C)C5=CC[C@@]43C)CC2)n1 (some centres undefined)
IC50 (Rattus norvegicus [4]): 101 µM

C[C@]12CCC(=O)C=C1CCC1C2=CC[C@@]2(C)C1CC[C@]2(O)C(=O)CN1CCN(CCO)CC1 (some centres undefined)
inhibition (Rattus norvegicus [1]): 0%
